ChEMBL document CHEMBL1135672, “QSAR evaluation of the Ch'an Su and related bufadienolides against the colchicine-resistant primary liver carcinoma cell line PLC/PRF/5(1)” (J Med Chem, 2002)
Values after ≈ are worked out from the molar mass of the structure shown.

Experiments:
[1] = Inhibitory activity against colchicine resistant parent primary liver carcinoma (PLC) cell line PLC/PRF/5; format: functional, Homo sapiens
Procedure, shortened: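 PLC/PRF/5 cells were precultured 24 h at 37 °C in 5% CO₂ in 96-well plates, then given colchicine at 0.5 μg/mL. Test compounds were added in dilutions of 10⁻²–10⁻⁶ μg/mL and incubated 72 h at 37 °C in 5% CO₂. Survival was read by MTT. IC50 is the μg/mL giving 50% growth inhibition of the colchicine-resistant cells.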

[2] = Inhibitory activity against the primary liver carcinoma (PLC) cell line PLC/PRF/5; format: functional, Homo sapiens

| Structure (SMILES) | IC50 [1] [µg/mL] | IC50 [2] [µg/mL] |
| --- | --- | --- |
| C[C@]12CCC3C(CC[C@@H]4C[C@@H](O)CC[C@]34C)C1=CC[C@@H]2C1=CC(=O)OC1 (stereo not given in full) | 0.73 (≈ 2.05 µM) | 0.36 (≈ 1.01 µM) |
| C[C@]12C=CC(=O)C=C1CCC1C2CC[C@]2(C)[C@@H](c3ccc(=O)oc3)C[C@H]3O[C@]132 (stereo not given in full) | 10 (≈ 26.4 µM) | 6.7 (≈ 17.7 µM) |
| C[C@]12C=CC(=O)C[C@H]1CCC1C2CC[C@]2(C)[C@@H](c3ccc(=O)oc3)C[C@H]3O[C@]132 (stereo not given in full) | 7.8 (≈ 20.5 µM) | 2.6 (≈ 6.83 µM) |
| CC(=O)O[C@H]1CC[C@@]2(C)[C@H](CC[C@@H]3[C@@H]2CC[C@]2(C)[C@@H](c4ccc(=O)oc4)C(=O)[C@H]4O[C@@]432)C1 | 7.6 (≈ 17.3 µM) | 2.4 (≈ 5.45 µM) |
| CC(=O)O[C@H]1CC[C@@]2(C)[C@H](CC[C@@H]3[C@@H]2CC[C@]2(C)[C@@H](c4ccc(=O)oc4)[C@@H](OC(=O)CCC(=O)O)[C@H]4O[C@]342)C1 | > 50 | 50 (≈ 92.1 µM) |
| C[C@]12CC[C@H]3[C@@H](CC[C@]4(O)C[C@@H](O)CC[C@]34C=O)[C@@]1(O)CC[C@@H]2c1ccc(=O)oc1 | 0.00053 (≈ 0.00127 µM) | 0.00016 (≈ 0.000384 µM) |
| COC(=O)CCCCCCC(=O)O[C@H]1CC[C@@]2(C)[C@H](CC[C@@H]3[C@@H]2CC[C@]2(C)[C@@H](C4=CC(=O)OC4)CC[C@]32O)C1 | 0.98 (≈ 1.8 µM) | 0.53 (≈ 0.973 µM) |
| CC(=O)O[C@@H]1C[C@]2(C)[C@@H](c3ccc(=O)oc3)CC[C@]2(O)[C@@H]2CC[C@@H]3CC(=O)CC[C@]3(C)[C@H]21 | 5.6 (≈ 12.7 µM) | 0.79 (≈ 1.79 µM) |
| CCOC(=O)C/C=C/C1=CO[C@]23CCC1[C@@]2(C)CC[C@H]1[C@H]3CC[C@@H]2C[C@@H](O)CC[C@@]21C | 9.5 (≈ 22.2 µM) | 7.5 (≈ 17.5 µM) |
| CC(=O)O[C@H]1[C@H]2O[C@]23[C@@H]2CC[C@@H]4C[C@@H](OC(=O)/C=C/c5ccccc5)CC[C@]4(C)[C@H]2CC[C@]3(C)[C@H]1c1ccc(=O)oc1 | 9.8 (≈ 17.1 µM) | 6.4 (≈ 11.2 µM) |
| C[C@]12CCC(=O)C[C@H]1CC[C@@H]1[C@@H]2CC[C@]2(C)[C@@H](c3ccc(=O)oc3)CC[C@]12O | 0.61 (≈ 1.59 µM) | 0.0093 (≈ 0.0242 µM) |
| CC(C)(C)OC(=O)NNC(=O)CCC(=O)O[C@H]1CC[C@@]2(C)[C@H](CC[C@@H]3[C@@H]2CC[C@]2(C)[C@@H](c4ccc(=O)oc4)CC[C@]32O)C1 | 0.0056 (≈ 0.00932 µM) | 0.00062 (≈ 0.00103 µM) |
| C[C@]12CC[C@H](OC(=O)CCC(=O)O)C[C@H]1CC[C@@H]1[C@@H]2CC[C@]2(C)[C@@H](c3ccc(=O)oc3)CC[C@]12O | 0.51 (≈ 1.05 µM) | 0.066 (≈ 0.136 µM) |
| C[C@]12CC[C@H](O)C[C@H]1CC[C@@H]1[C@@H]2CC[C@]2(C)C3CC[C@]12OC=C3/C=C/CC(=O)O | > 50 | 10 (≈ 25 µM) |
| CC(=O)O[C@H]1CC[C@@]2(C)[C@H](CC[C@@H]3[C@@H]2[C@H](O)C(=O)[C@]2(C)[C@@H](c4ccc(=O)oc4)CC[C@]32O)C1 | 6.8 (≈ 14.8 µM) | 0.87 (≈ 1.9 µM) |
| CC(=O)CC1CC2C(O1)[C@H]1O[C@]13[C@@H]1CC[C@@H]4C[C@@H](O)CC[C@]4(C)[C@H]1CC[C@]23C (stereo not given in full) | > 50 | 9.5 (≈ 24.5 µM) |
| CCOC(=O)C/C=C/C1=CO[C@]23CCC1[C@@]2(C)CC[C@H]1[C@H]3CC[C@@H]2C[C@@H](OC(C)=O)CC[C@@]21C | 41 (≈ 87.1 µM) | 6.4 (≈ 13.6 µM) |
| CC(=O)CC1OC2C(C1C=O)[C@@]1(C)CC[C@H]3[C@@H](CC[C@@H]4C[C@@H](O)CC[C@@]43C)[C@]13O[C@H]23 (stereo not given in full) | > 50 | 26 (≈ 62.4 µM) |
| CC(=O)O[C@H]1[C@H]2O[C@]23[C@@H]2CC[C@@H]4C[C@@H](OC(=O)c5cc([N+](=O)[O-])cc([N+](=O)[O-])c5)CC[C@]4(C)[C@H]2CC[C@]3(C)[C@H]1c1ccc(=O)oc1 | 9.6 (≈ 15.1 µM) | 0.78 (≈ 1.23 µM) |
| C[C@]12CC[C@H]3[C@@H](CC[C@@H]4C[C@@H](O)CC[C@@]43C=O)[C@]13O[C@@H]3C[C@@H]2c1ccc(=O)oc1 | 0.075 (≈ 0.188 µM) | 0.0089 (≈ 0.0223 µM) |

| Structure (SMILES) | IC50 [1] [µg/mL] | IC50 [2] [µg/mL] |
| --- | --- | --- |
| COC(=O)C/C=C/C1=CO[C@]23CCC1[C@@]2(C)CC[C@H]1[C@H]3CC[C@@H]2C[C@@H](OC(C)=O)CC[C@@]21C | 41 (≈ 89.8 µM) | 6.6 (≈ 14.5 µM) |
| C[C@]12CC[C@H](O)C[C@H]1CC[C@@H]1[C@@H]2CC[C@]2(C)[C@@H](c3ccc(=O)oc3)C[C@H](O)[C@]12Cl | 0.82 (≈ 1.95 µM) | 0.07 (≈ 0.166 µM) |
| C[C@]12CC[C@H](O)C[C@H]1CC[C@@H]1[C@@H]2CC[C@]2(C)[C@@H](c3ccc(=O)oc3)C[C@H](O)[C@]12O | 30 (≈ 74.5 µM) | 35 (≈ 86.9 µM) |
| CC(=O)O[C@H]1CC[C@@]2(C)[C@H](CC[C@@H]3[C@@H]2CC[C@]2(C)[C@@H](c4ccc(=O)oc4)[C@H](O)[C@H]4O[C@]342)C1 | 7.5 (≈ 16.9 µM) | 6.7 (≈ 15.1 µM) |
| C[C@]12CC[C@H](OC(=O)CCCCCCC(=O)O)C[C@H]1CC[C@@H]1[C@@H]2CC[C@]2(C)[C@@H](c3ccc(=O)oc3)CC[C@]12O | 0.0036 (≈ 0.00663 µM) | 0.00075 (≈ 0.00138 µM) |
| CC(=O)O[C@H]1CC[C@@]2(C)[C@H](CC[C@@H]3[C@@H]2CC[C@]2(C)[C@@H](c4ccc(=O)oc4)CC(=O)[C@]32O)C1 | 6.4 (≈ 14.5 µM) | 0.077 (≈ 0.174 µM) |
| C[C@]12CCC(=O)C[C@H]1CC[C@@H]1[C@@H]2CC[C@]2(C)[C@@H](c3ccc(=O)oc3)C(=O)[C@H]3O[C@@]312 | 5.6 (≈ 14.1 µM) | 0.85 (≈ 2.14 µM) |
| CC(=O)O[C@H]1CC[C@@]2(C)[C@H](CC[C@@H]3[C@@H]2CC[C@]2(C)[C@@H](c4ccc(=O)oc4)[C@@H](OC(C)=O)[C@H]4O[C@]342)C1 | 0.092 (≈ 0.19 µM) | 0.04 (≈ 0.0825 µM) |
| C[C@]12CCC(=O)C[C@H]1CC[C@@H]1[C@@H]2CC[C@]2(C)[C@@H](c3ccc(=O)oc3)CC(=O)[C@@H]12 | 10 (≈ 26.1 µM) | 7 (≈ 18.3 µM) |
| CCOC(=O)C/C=C(\C=O)C1[C@@H](O)C(=O)[C@H]2[C@@H]3CC[C@@H]4C[C@@H](OC(C)=O)CC[C@]4(C)[C@H]3CC[C@]12C (stereo not given in full) | 33 (≈ 67.5 µM) | 22 (≈ 45 µM) |
| C[C@]12CC[C@H](O)C[C@H]1CC[C@@H]1[C@@H]2CC[C@]2(C)[C@@H](c3ccc(=O)oc3)CC(=O)[C@@H]12 | 12 (≈ 31.2 µM) | 8.2 (≈ 21.3 µM) |
| C[C@]12CC[C@H](O)C[C@H]1CC[C@@H]1[C@@H]2CC[C@]2(C)[C@@H](c3ccc(=O)oc3)C[C@@H]3O[C@]312 | 26 (≈ 67.6 µM) | 20 (≈ 52 µM) |
| C[C@]12CC[C@H](O)C[C@H]1CC[C@H]1[C@H]3C(=O)C[C@H](c4ccc(=O)oc4)[C@@]3(C)CC[C@@H]12 | 12 (≈ 31.2 µM) | 0.82 (≈ 2.13 µM) |
| C[C@]12CCC(=O)C=C1CCC1C2CC[C@]2(C)[C@@H](c3ccc(=O)oc3)CC[C@]12O (stereo not given in full) | 0.82 (≈ 2.14 µM) | 0.00019 (≈ 0.000497 µM) |
| C[C@]12CCC(=O)C[C@H]1CCC1C2CC[C@]2(C)[C@@H](c3ccc(=O)oc3)C[C@@H]3O[C@@]132 (stereo not given in full) | 43 (≈ 112 µM) | 8.7 (≈ 22.7 µM) |
| C[C@]12CC[C@H](O)C[C@@]1(O)CCC1C2CC[C@]2(C)[C@@H](c3ccc(=O)oc3)C[C@@H]3O[C@@]132 (stereo not given in full) | 0.49 (≈ 1.22 µM) | 0.52 (≈ 1.3 µM) |
| C[C@]12CCC3C(CC[C@@H]4C[C@@H](O)CC[C@]34C)C1=CC[C@@H]2c1ccc(=O)oc1 (stereo not given in full) | 0.9 (≈ 2.44 µM) | 0.83 (≈ 2.25 µM) |
| CC(=O)O[C@H]1CC[C@]2(C)C3CC[C@]4(C)[C@@H](c5ccc(=O)oc5)[C@@H](O)[C@@H]5O[C@@]54C3CC[C@@H]2C1 (stereo not given in full) | 1 (≈ 2.26 µM) | 0.88 (≈ 1.99 µM) |
| CC(=O)O[C@H]1CC[C@]2(C)C3CC[C@]4(C)[C@@H](c5ccc(=O)oc5)C[C@@H]5O[C@@]54C3CC[C@@H]2C1 (stereo not given in full) | 7.3 (≈ 17.1 µM) | 5.9 (≈ 13.8 µM) |
| CC(=O)O[C@H]1CC[C@@]2(C)[C@H](CC[C@@H]3[C@@H]2CC[C@]2(C)[C@@H](c4ccc(=O)oc4)C[C@H]4O[C@]342)C1 | 0.95 (≈ 2.23 µM) | 0.32 (≈ 0.75 µM) |
